Results on two molecules are retold here after ChEMBL document CHEMBL4359883, “4(1H)-quinolone derivatives overcome acquired resistance to anti-microtubule agents by targeting the colchicine site of β-tubulin” (Eur J Med Chem, 2019).

Molecules are shown by their SMILES. Activity calls are given as the source filed them. The rule behind the calls is not given here.

The test system of data set [1] is CL1-0. The data set can be described thus: Induction of apoptosis in human CL1-0 cells assessed as PARP cleavage at 20 nM by immunoblotting analysis. It is filed as functional, cell-based. Conditions: TDE = time-dependent effect. Background: In western blotting, separated proteins are transferred to a membrane and probed.
Data set [2] is described as follows: Antiproliferative activity against human 82T cells assessed as reduction in cell viability after 72 hrs by MTS assay. It is filed as functional, cell-based. The method in brief:
(§1)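 Cells plated at 2000/well, cultured overnight, then exposed to a range of compound concentrations for 72 h. MTS reagent added for 1–4 h at 37 °C and absorbance read at 490 nm. Cultured in RPMI 1640 or DMEM with 10% heat-inactivated FBS under 5% CO2. Data are the mean of three determinations.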
In general terms: Tetrazolium assays rely on reduction of a dye to a coloured formazan, in cell work by metabolically active cells.

Data set [3] deals with NCI-H1975. The experiment in a line: Induction of apoptosis in human NCI-H1975 cells assessed as cleaved caspase 9 after 24 hrs by immunoblotting analysis. The format is functional, cell-based.
A further data set concerns the target Tubulin (Homo sapiens) (UniProt P68371+Q9H4B7+P0DPH7+P68366+Q13509+Q71U36+P04350+Q3ZCM7+P07437+P68363+Q9BQE3+Q6PEY2+Q13885+Q9BVA1+Q9BUF5). The data set can be described thus: Binding affinity to tubulin (unknown origin) assessed as reduction in colchicine fluorescence after 1 hr in presence of colchicine by fluorescence based assay. The format is protein-complex assay. The method in brief: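 Tubulin (3 µM) mixed with colchicine (3 µM) and incubated with varying compound concentrations in PEM buffer, pH 6.9, for 1 h at 37 °C. Fluorescence read at ex 365/em 435 nm; mean ± SD.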

Data set [4] deals with NCI-H1975. The experiment in a line: Induction of morphological changes in human NCI-H1975 cells assessed as disruption of mitotic spindle arrangement at 40 nM after 6 hrs by DAPI staining based DAPI staining based confocal microscopic analysis. The format is functional, cell-based. The method in brief: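 Cells exposed for 6 h, fixed in 3.7% paraformaldehyde, permeabilized with 0.1% Triton X-100. Stained with anti-α-tubulin (1:1000) overnight at 4 °C, FITC secondary 1 h at 37 °C, nuclei counterstained with DAPI. Imaged by confocal laser scanning microscopy.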

Data set [5] is described as follows: Antiproliferative activity against human OECM1 cells assessed as reduction in cell viability after 72 hrs by MTS assay. The format is functional, cell-based. Particulars: OECM1, 72 h. The method, boiled down:
as §1

Data set [6] has as its system CL1-0. The data set can be described thus: Induction of mitotic arrest in human CL1-0 cells assessed as increase in cyclin B1 expression at 20 to 40 nM after 24 hrs by immunoblotting analysis. The format is functional, cell-based.
Another data set deals with PC-3. The experiment in a line: Antiproliferative activity against human PC3 cells assessed as reduction in cell viability after 72 hrs by MTS assay. Particulars: PC-3, 72 h. The format is functional, cell-based. The method in brief: as §1
Another data set deals with Tubulin (Sus scrofa) (UniProt P02554+P02550). The experiment in a line: Inhibition of porcine tubulin at 5 uM in presence of GTP measured every minute for 1 hr by microplate reader analysis. It is filed as protein assay.
Tubulin (Sus scrofa), sequence (P02550 whole entry, looked up): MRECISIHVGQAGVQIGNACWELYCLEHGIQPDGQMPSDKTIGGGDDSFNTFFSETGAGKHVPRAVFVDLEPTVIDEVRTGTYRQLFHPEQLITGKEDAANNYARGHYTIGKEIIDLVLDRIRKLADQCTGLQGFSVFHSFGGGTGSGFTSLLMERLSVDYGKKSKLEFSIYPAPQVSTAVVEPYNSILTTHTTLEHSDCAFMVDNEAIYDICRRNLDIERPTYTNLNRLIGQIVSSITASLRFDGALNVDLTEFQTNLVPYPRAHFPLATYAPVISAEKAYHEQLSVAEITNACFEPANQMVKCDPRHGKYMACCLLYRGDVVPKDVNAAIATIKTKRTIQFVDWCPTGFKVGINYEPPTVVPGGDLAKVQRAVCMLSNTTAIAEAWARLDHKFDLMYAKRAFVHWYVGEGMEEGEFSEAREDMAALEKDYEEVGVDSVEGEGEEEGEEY
Tubulin (Sus scrofa), sequence (P02554 whole entry, looked up): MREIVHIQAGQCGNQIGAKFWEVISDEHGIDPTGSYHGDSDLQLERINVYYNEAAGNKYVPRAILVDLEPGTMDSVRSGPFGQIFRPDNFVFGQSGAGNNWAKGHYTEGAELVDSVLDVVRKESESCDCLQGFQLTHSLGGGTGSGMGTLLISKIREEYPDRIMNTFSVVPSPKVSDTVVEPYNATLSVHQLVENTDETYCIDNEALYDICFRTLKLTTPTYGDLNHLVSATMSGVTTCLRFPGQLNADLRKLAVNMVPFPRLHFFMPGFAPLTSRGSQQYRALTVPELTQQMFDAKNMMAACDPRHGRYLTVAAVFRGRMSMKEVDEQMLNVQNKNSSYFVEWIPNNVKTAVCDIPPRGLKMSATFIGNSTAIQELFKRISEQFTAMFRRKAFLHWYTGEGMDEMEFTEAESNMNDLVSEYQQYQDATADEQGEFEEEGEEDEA
Data set [7] relates to NCI-H1975. The experiment in a line: Antitumour activity against human NCI-H1975 cells xenografted in Balb/c mouse assessed as reduction in tumour size at 8 mg/kg, ip administered 3 times per week and measured on day 25 (reference value: 1749 +/- 234.5 mm3). The format is functional.
Data set [8] has as its system NCI-H1975. The experiment in a line: Induction of mitotic arrest in human NCI-H1975 cells assessed as increase in phospho-histone H3 expression at 40 to 80 nM after 24 hrs by immunoblotting analysis. The format is functional, cell-based.
Data set [9] has as its system CL1-0. The experiment in a line: Induction of apoptosis in human CL1-0 cells assessed as cleaved caspase 3 expression at 20 nM by immunoblotting analysis. The format is functional, cell-based. Particulars: TDE = time-dependent effect.
For data set [10], the system named is CL1-0. The experiment in a line: Induction of apoptosis in human CL1-0 cells assessed as increase in cytochrome c level in cytosol at 20 to 40 nM after 24 hrs by immunoblotting analysis. It is filed as functional, cell-based.
Another data set relates to OVCAR-3. The experiment in a line: Antiproliferative activity against human OVCAR3 cells assessed as reduction in cell viability after 72 hrs by MTS assay. The format is functional, cell-based. Particulars: OVCAR-3, 72 h. The method in brief: as §1
A further data set has as its system HCT-116. The experiment in a line: Antiproliferative activity against human HCT116 cells assessed as reduction in cell viability after 72 hrs by MTS assay. It is filed as functional, cell-based. Particulars: HCT-116, 72 h. The method in brief: as §1
For data set [11], the system named is CL1-0. The data set can be described thus: Cell cycle arrest in human CL1-0 cells assessed as increase in cell population at sub-G1 phase after 24 hrs by propidium iodide-staining based flow cytometry. It is filed as functional. The method in brief:
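Cells treated for 24 h, then trypsinized and fixed overnight in ice-cold 70% ethanol. Stained for 30 min with propidium iodide (10 µg/mL) plus RNase (20 µg/mL), and DNA content measured by flow cytometry. Mean ± SD.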
In general terms: In flow cytometry, cells or beads pass a laser one at a time.

For data set [12], the target named is Tubulin alpha (Homo sapiens) (UniProt P0DPH7+P68366+Q71U36+P68363+Q9BQE3+Q6PEY2+A6NHL2+Q9NY65). The experiment in a line: Induction of microtubule depolymerization in human CL1-0 cells assessed as increase in alpha tubulin soluble form by immunoblot analysis. It is filed as cell-based. The method in brief:
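Lysate spun at 16,000 rpm for 15 min at room temperature. Soluble (monomer) and particulate (polymer) fractions immunoblotted for α-tubulin.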

Data set [13] can be described thus: Toxicity in Balb/c mouse xenografted with human KBtax cells assessed as serum creatinine level at 8 mg/kg, ip administered 3 times per week and measured after 21 days (reference value: 0.22 +/- 0.02 mg/dl). The format is organism-based. Conditions: in vivo, 504 h.
For data set [14], the species on record is Homo sapiens. The experiment in a line: Induction of apoptosis in human KBtax cells assessed as cleaved caspase-9 at 30 to 60 nM after 24 hrs by immunoblotting analysis. The format is functional, cell-based.
For data set [15], the species on record is Homo sapiens. The data set can be described thus: Induction of apoptosis in human KBtax cells assessed as PARP cleavage at 30 to 60 nM after 24 hrs by immunoblotting analysis. It is filed as functional, cell-based.
The species named for data set [16] is Homo sapiens. The experiment in a line: Effect on p-gp expression in human KBtax cells at 30 to 60 nM after 24 hrs by immunoblotting analysis. It is filed as functional, cell-based.

On to `CCOC(=O)c1ccc2nc(-c3ccccc3)cc(O)c2c1`, for which the Activity result is “Tde” in the data set with CL1-0 [1]; “Dose-dependent effect” in the data set with NCI-H1975 [3]; “Dose-dependent effect” at Tubulin (Homo sapiens); 587.2 mm3 in the data set with NCI-H1975 [7]; “Tde” in the data set with CL1-0 [9]; “Dose-dependent effect” with CL1-0 [11]. For the same molecule, the half-maximal inhibitory concentration (IC50) (commonly the concentration that gives 50% inhibition) came out at 35 nM in [2]; 52 nM in [5]; 45 nM in the data set on PC-3; 28 nM in the data set with OVCAR-3; 50 nM in the data set on HCT-116. Also, the outcome (in the data set on NCI-H1975 [4]; with CL1-0 [6]; in the data set with NCI-H1975 [8]; in the data set with CL1-0 [10]; in data set [12]) was Active. For the same molecule, on Tubulin (Sus scrofa), the “tubulin inhibition call (active/not active)” value is “Active”.

Consider `CCOC(=O)c1ccc2[nH]c(-c3cccc(F)c3)cc(=O)c2c1`, for which the Activity in [13] is 0.26 mg/dL. In addition, the result in the data set listed under Homo sapiens [14] and in the data set filed under Homo sapiens [15] was Active. Besides, the result in the data set listed under Homo sapiens [16] was inactive.
